Measured values reported in ChEMBL document CHEMBL3588757, “Structure-based design, synthesis and biological testing of piperazine-linked bis-epipodophyllotoxin etoposide analogs” (Bioorg Med Chem, 2015).

Legend:
[1] = system: BT-549; experiment: Cytotoxicity against human BT549 cells assessed as cell growth at 5 uM by SRB assay; format: functional; settings: read-out: Activity
[2] = system: NCI-H522; experiment: Cytotoxicity against human NCI-H522 cells assessed as cell growth at 0.5 uM by SRB assay; format: functional; settings: read-out: Activity
[3] = system: A498; experiment: Cytotoxicity against human A498 cells assessed as cell growth at 0.005 uM by SRB assay; format: functional; settings: read-out: Activity
[4] = system: MDA-MB-468; experiment: Cytotoxicity against human MDA-MB-468 cells assessed as cell growth at 0.5 uM by SRB assay; format: functional; settings: read-out: Activity
[5] = system: SN12C; experiment: Cytotoxicity against human SN12C cells by SRB assay; format: functional
How it was run: (§1)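 NCI-60 panel screen; 5-dose testing giving GI50 per cell line, plus a single 10 µM one-dose test. Method details not given beyond the NCI screen.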

[6] = system: SNB-19; experiment: Cytotoxicity against human SNB19 cells assessed as cell growth at 5 uM by SRB assay; format: functional; settings: read-out: Activity
[7] = system: SF-295; experiment: Cytotoxicity against human SF295 cells assessed as cell growth at 50 uM by SRB assay; format: functional; settings: read-out: Activity
[8] = system: SF-295; experiment: Cytotoxicity against human SF295 cells assessed as cell growth at 0.5 uM by SRB assay; format: functional; settings: read-out: Activity
[9] = system: M14; experiment: Cytotoxicity against human M14 cells assessed as cell growth at 0.05 uM by SRB assay; format: functional; settings: read-out: Activity
[10] = Cytotoxicity against human Hs578T cells assessed as cell growth at 0.5 uM by SRB assay; format: functional; settings: Hs-578T, read-out: Activity
How it was run: (§2)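 Measured in the NCI-60 human tumour cell line panel using five-dose testing. Growth was recorded at each dose for each cell line, and a GI50 was derived for each line.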

[11] = system: COLO 205; experiment: Cytotoxicity against human COLO205 cells assessed as cell growth at 0.005 uM by SRB assay; format: functional; settings: read-out: Activity
[12] = system: CCRF-CEM; experiment: Cytotoxicity against human CCRF-CEM cells assessed as cell growth at 0.005 uM by SRB assay; format: functional; settings: read-out: Activity
[13] = system: SK-OV-3; experiment: Cytotoxicity against human SKOV3 cells assessed as cell growth at 0.05 uM by SRB assay; format: functional; settings: read-out: Activity
[14] = system: A498; experiment: Cytotoxicity against human A498 cells assessed as cell growth at 0.5 uM by SRB assay; format: functional; settings: read-out: Activity
[15] = system: MDA-MB-435; experiment: Cytotoxicity against human MDA-MB-435 cells assessed as cell growth at 0.005 uM by SRB assay; format: functional; settings: read-out: Activity
[16] = system: SK-MEL-5; experiment: Cytotoxicity against human SK-MEL-5 cells assessed as cell growth at 0.05 uM by SRB assay; format: functional; settings: read-out: Activity
[17] = system: HL-60(TB); experiment: Cytotoxicity against human HL-60(TB) cells assessed as cell growth at 0.005 uM by SRB assay; format: functional; settings: read-out: Activity; how it was run: as §2
[18] = system: MDA-MB-231; experiment: Cytotoxicity against human MDA-MB-231/ATCC cells by SRB assay; format: functional; how it was run: as §1
[19] = system: UACC-257; experiment: Cytotoxicity against human UACC257 cells assessed as cell growth at 0.005 uM by SRB assay; format: functional; settings: read-out: Activity
[20] = molecular target: DNA topoisomerase 2-alpha (Homo sapiens) (UniProt P11388); experiment: Inhibition of full-length human recombinant topoisomerase 2-alpha mediated relaxation and cleavage of supercoiled pBR322 plasmid DNA to linear DNA by ethidium bromide staining based gel electrophoresis assay
How it was run: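 Recombinant full-length human topoisomerase IIα with supercoiled pBR322 DNA at 37 °C. Components mixed on ice before drug addition. Complexes trapped with SDS; products run on ethidium bromide gels. Linear DNA identified against a HindIII-linearized marker; repeated on three days.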

[21] = system: SW-620; experiment: Cytotoxicity against human SW620 cells by SRB assay; format: functional; how it was run: as §1
[22] = system: CCRF-CEM; experiment: Cytotoxicity against human CCRF-CEM cells assessed as cell growth at 50 uM by SRB assay; format: functional; settings: read-out: Activity
[23] = system: NCI-H322M; experiment: Cytotoxicity against human NCI-H322M cells assessed as cell growth at 0.05 uM by SRB assay; format: functional; settings: read-out: Activity
[24] = system: MOLT-4; experiment: Cytotoxicity against human MOLT4 cells assessed as cell growth at 0.005 uM by SRB assay; format: functional; settings: read-out: Activity
[25] = system: OVCAR-8; experiment: Cytotoxicity against human OVCAR8 cells assessed as cell growth at 50 uM by SRB assay; format: functional; settings: read-out: Activity
[26] = system: CCRF-CEM; experiment: Cytotoxicity against human CCRF-CEM cells assessed as cell growth at 0.5 uM by SRB assay; format: functional; settings: read-out: Activity
[27] = Cytotoxicity against human Hs578T cells assessed as cell growth at 0.05 uM by SRB assay; format: functional; settings: Hs-578T, read-out: Activity; how it was run: as §2
[28] = system: RXF 393; experiment: Cytotoxicity against human RXF393 cells assessed as cell growth at 0.005 uM by SRB assay; format: functional; settings: read-out: Activity
[29] = system: HL-60(TB); experiment: Cytotoxicity against human HL-60(TB) cells assessed as cell growth at 50 uM by SRB assay; format: functional; settings: read-out: Activity; how it was run: as §2
[30] = system: UACC-62; experiment: Cytotoxicity against human UACC62 cells by SRB assay; format: functional; how it was run: as §1
[31] = system: SK-OV-3; experiment: Cytotoxicity against human SKOV3 cells by SRB assay; format: functional; how it was run: as §1
[32] = system: SN12C; experiment: Cytotoxicity against human SN12C cells assessed as cell growth at 0.05 uM by SRB assay; format: functional; settings: read-out: Activity
[33] = system: OVCAR-3; experiment: Cytotoxicity against human OVCAR3 cells assessed as cell growth at 0.05 uM by SRB assay; format: functional; settings: read-out: Activity
[34] = system: LOX IMVI; experiment: Cytotoxicity against human LOXIMVI cells assessed as cell growth at 5 uM by SRB assay; format: functional; settings: read-out: Activity
[35] = system: NCI-H23; experiment: Cytotoxicity against human NCI-H23 cells assessed as cell growth at 50 uM by SRB assay; format: functional; settings: read-out: Activity
[36] = system: RXF 393; experiment: Cytotoxicity against human RXF393 cells assessed as cell growth at 0.05 uM by SRB assay; format: functional; settings: read-out: Activity
[37] = Cytotoxicity against human Hs578T cells by SRB assay; format: functional; settings: Hs-578T; how it was run: as §2
[38] = system: KM12; experiment: Cytotoxicity against human KM12 cells assessed as cell growth at 0.005 uM by SRB assay; format: functional; settings: read-out: Activity
[39] = system: MDA-MB-435; experiment: Cytotoxicity against human MDA-MB-435 cells assessed as cell growth at 50 uM by SRB assay; format: functional; settings: read-out: Activity
[40] = Cytotoxicity against human NCI-ADR-RES cells assessed as cell growth at 50 uM by SRB assay; format: functional; settings: read-out: Activity
[41] = read-out: LC50 (the source's name)
[42] = read-out: pLC50 (the source's name) (converted)

Chain of DNA topoisomerase 2-alpha (Homo sapiens) (P11388 whole entry): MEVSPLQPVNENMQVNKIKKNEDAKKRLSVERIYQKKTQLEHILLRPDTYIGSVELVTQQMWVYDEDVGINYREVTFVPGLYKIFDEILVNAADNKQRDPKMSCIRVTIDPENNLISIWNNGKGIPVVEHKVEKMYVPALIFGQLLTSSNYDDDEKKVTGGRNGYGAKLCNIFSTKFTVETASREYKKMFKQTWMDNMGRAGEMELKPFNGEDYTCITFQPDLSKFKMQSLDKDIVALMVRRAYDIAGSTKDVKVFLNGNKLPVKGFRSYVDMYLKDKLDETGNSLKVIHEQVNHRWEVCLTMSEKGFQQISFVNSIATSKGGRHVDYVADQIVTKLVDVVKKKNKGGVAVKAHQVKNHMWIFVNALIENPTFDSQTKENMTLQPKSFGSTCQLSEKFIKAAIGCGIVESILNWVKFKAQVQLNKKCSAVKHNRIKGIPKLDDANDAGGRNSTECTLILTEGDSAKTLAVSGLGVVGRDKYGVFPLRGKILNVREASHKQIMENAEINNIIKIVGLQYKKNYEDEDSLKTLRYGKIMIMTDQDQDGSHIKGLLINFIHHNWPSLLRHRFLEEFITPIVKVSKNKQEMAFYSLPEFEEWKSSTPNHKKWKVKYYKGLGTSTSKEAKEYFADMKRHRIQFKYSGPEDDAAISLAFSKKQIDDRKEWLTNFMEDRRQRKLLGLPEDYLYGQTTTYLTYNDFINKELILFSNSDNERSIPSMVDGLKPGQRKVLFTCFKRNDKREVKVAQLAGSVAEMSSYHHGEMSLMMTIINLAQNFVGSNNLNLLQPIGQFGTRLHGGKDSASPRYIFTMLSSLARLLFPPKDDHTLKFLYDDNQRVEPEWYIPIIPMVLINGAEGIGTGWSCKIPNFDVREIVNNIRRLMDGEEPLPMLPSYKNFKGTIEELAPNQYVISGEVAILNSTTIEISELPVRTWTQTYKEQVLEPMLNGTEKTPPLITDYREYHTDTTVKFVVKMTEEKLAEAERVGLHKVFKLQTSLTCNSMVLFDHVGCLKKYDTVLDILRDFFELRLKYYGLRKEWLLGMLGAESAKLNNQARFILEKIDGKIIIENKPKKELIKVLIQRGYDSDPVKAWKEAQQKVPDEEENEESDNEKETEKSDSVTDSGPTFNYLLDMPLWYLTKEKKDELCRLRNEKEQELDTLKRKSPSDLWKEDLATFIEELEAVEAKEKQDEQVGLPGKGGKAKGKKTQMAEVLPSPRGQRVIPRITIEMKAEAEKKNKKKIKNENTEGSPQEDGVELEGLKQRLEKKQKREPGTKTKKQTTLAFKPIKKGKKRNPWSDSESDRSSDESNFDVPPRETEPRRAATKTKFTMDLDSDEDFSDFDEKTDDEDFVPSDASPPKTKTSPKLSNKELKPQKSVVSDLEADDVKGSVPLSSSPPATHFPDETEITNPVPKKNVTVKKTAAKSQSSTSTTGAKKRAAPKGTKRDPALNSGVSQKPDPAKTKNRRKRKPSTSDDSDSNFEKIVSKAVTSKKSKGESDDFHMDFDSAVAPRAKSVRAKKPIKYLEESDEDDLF

For COc1cc([C@@H]2c3cc4c(cc3[C@@H](NC(=O)CN3CCN(CCCCCCN5CCN(CC(=O)N[C@@H]6c7cc8c(cc7[C@@H](c7cc(OC)c(O)c(OC)c7)[C@H]7C(=O)OC[C@@H]76)OCO8)CC5)CC3)[C@H]3COC(=O)[C@H]23)OCO4)cc(OC)c1O, the growth at 5 µM [1] was -5%, the growth at 0.5 µM [2] was 75% and the growth at 0.005 µM [3] was 82%. The growth at 0.5 µM [4] was 83%, the GI50 ([5]; read-out: GI50) was 1310 nM and the CC50 [5, 41] was > 50 µM. The TGI ([5]; read-out: TGI) was > 50 µM, the GI50 ([5]; read-out: pGI50 (converted)) was 1320 nM and the CC50 [5, 42] was > 50.1 µM. The TGI ([5]; read-out: pTGI (converted)) was > 50.1 µM, the growth at 5 µM [6] was 15% and the growth at 50 µM [7] was 1%. For the same molecule, the growth at 0.5 µM [8] was 94%, the growth at 0.05 µM [9] was 94% and the growth at 0.5 µM [10] was 77%. It also gave a growth at 0.005 µM [11] of 101%, a growth at 0.005 µM [12] of 102% and a growth at 0.05 µM [13] of 107%. The growth at 0.5 µM [14] was 78%, the growth at 0.005 µM [15] was 91% and the growth at 0.05 µM [16] was 93%. The growth at 0.005 µM [17] was 120%, the GI50 ([18]; read-out: GI50) was 13.6 µM and the CC50 [18, 41] was > 50 µM. For the same molecule, the TGI ([18]; read-out: TGI) was > 50 µM, the GI50 ([18]; read-out: pGI50 (converted)) was 13.5 µM and the CC50 [18, 42] was > 50.1 µM. The TGI ([18]; read-out: pTGI (converted)) was > 50.1 µM, the growth at 0.005 µM [19] was 99% and the “Effect on topoisomerase 2-alpha DNA cleavage (qualitative)” value [20] was “Dose-dependent effect”. The GI50 ([21]; read-out: GI50) was 1600 nM, the CC50 [21, 41] was > 50 µM and the TGI ([21]; read-out: TGI) was > 50 µM. The GI50 ([21]; read-out: pGI50 (converted)) was 1580 nM, the CC50 [21, 42] was > 50.1 µM and the TGI ([21]; read-out: pTGI (converted)) was > 50.1 µM. The growth at 50 µM [22] was 7%, the growth at 0.05 µM [23] was 105% and the growth at 0.005 µM [24] was 108%. For the same molecule, the growth at 50 µM [25] was 43%, the growth at 0.5 µM [26] was 31% and the growth at 0.05 µM [27] was 90%. The growth at 0.005 µM [28] was 99%, the growth at 50 µM [29] was -1% and the GI50 ([30]; read-out: GI50) was 1550 nM. The CC50 [30, 41] was > 50 µM, the TGI ([30]; read-out: TGI) was 35.7 µM and the GI50 ([30]; read-out: pGI50 (converted)) was 1550 nM. The CC50 [30, 42] was > 50.1 µM, the TGI ([30]; read-out: pTGI (converted)) was 35.5 µM and the GI50 ([31]; read-out: GI50) was 3.87 µM. The CC50 [31, 41] was > 50 µM, the TGI ([31]; read-out: TGI) was > 50 µM and the GI50 ([31]; read-out: pGI50 (converted)) was 3.89 µM. For the same molecule, the CC50 [31, 42] was > 50.1 µM, the TGI ([31]; read-out: pTGI (converted)) was > 50.1 µM and the growth at 0.05 µM [32] was 97%. For the same molecule, the growth at 0.05 µM [33] was 108%, the growth at 5 µM [34] was 23% and the growth at 50 µM [35] was -6%. For the same molecule, the growth at 0.05 µM [36] was 92%, the GI50 ([37]; read-out: GI50) was 8.93 µM and the CC50 [37, 41] was > 50 µM. For the same molecule, the TGI ([37]; read-out: TGI) was > 50 µM, the GI50 ([37]; read-out: pGI50 (converted)) was 8.91 µM and the CC50 [37, 42] was > 50.1 µM. For the same molecule, the TGI ([37]; read-out: pTGI (converted)) was > 50.1 µM, the growth at 0.005 µM [38] was 103% and the growth at 50 µM [39] was 17%. For the same molecule, the growth at 50 µM [40] was 87%.
